Laboratory results from ChEMBL document CHEMBL1833886, “Synthesis and evaluation of furoxan-based nitric oxide-releasing derivatives of tetrahydroisoquinoline as anticancer and multidrug resistance reversal agents” (Bioorg Med Chem Lett, 2011).
The source made the active and inactive calls. The calls are words filed in the database; no cut-off is given here.

Legend:
K562 [1] = assay: Cytotoxicity against human K562 cells after 48 hrs by MTT assay; type: functional, cell-based; details: K562, 48 h
In short: (§1)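 K562 and adriamycin-selected K562/A02 cells in RPMI 1640 with 10% fetal calf serum, 37 °C, 5% CO2; kept drug-free >14 days before assay. Log-phase cells at 1 × 10⁵/mL in 96-well plates, exposed to a range of compound concentrations (DMSO stock, final DMSO ≤0.1%) for 48 h. MTT added during last 4 h, formazan in DMSO, read at 570 nm. Duplicate wells, ≥3 experiments. IC50 by Bliss method.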

[2] = Cytotoxicity against adriamycin-resistant human K562/A02 cells after 48 hrs by MTT assay; type: functional, cell-based; details: K562/A02, 48 h; in short: as §1
K562/A02 [3] = assay: Reversal of P-gp-mediated multidrug-resistance in adriamycin-resistant human K562/A02 cells at 10 uM after 48 hrs by MTT assay relative to adriamycin; type: cell-based
In short: (§2)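 Cells at 3 × 10⁴/well received graded adriamycin plus test compound (final 10 µM), 48 h at 37 °C, 5% CO2, then MTT read-out at 570 nm. Adriamycin IC50 by Bliss method. Fold reversal = IC50 of adriamycin alone / IC50 with modulator. Student's t test versus no modulator, P < 0.05.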

K562 [4] = assay: Reversal of P-gp-mediated multidrug-resistance in human K562 cells at 10 uM after 48 hrs by MTT assay relative to adriamycin; type: cell-based; in short: as §2
K562/A02 [5] = assay: Inhibition of P-gp-mediated rhodamine-123 uptake in adriamycin-resistant human K562/A02 cells assessed as rhodamine-123 accumulation at 10 uM after 60 mins by flow cytometry; type: cell-based
In short: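 Rhodamine123 uptake in K562/A02 cells followed by fluorescence after treatment with 10 µM (final) modulator; verapamil group as reference, untreated control. Intracellular rhodamine123 read from a rhodamine123 standard curve, fluorescence taken as relative concentration. Student's t test, P < 0.05.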

K562/A02 [6] = assay: Induction of NO production in adriamycin-resistant human K562/A02 cells at 10 uM after 24 hrs by Griess assay; type: functional, cell-based
In short: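 K562/A02 cells (5 × 10⁶ per well) exposed in triplicate to 10 µM compound for 24 h, harvested and lysed. Lysates mixed with Griess reagent 30–300 min, absorbance at 570 nm. Nitrite/nitrate quantified against sodium nitrate standard curve; diluent-treated cells as background control. Mean SD of three separate experiments.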

SMILES | IC50 (K562 [1]) | IC50 [2] | fold change (FC) (K562/A02 [3]) | fold change (FC) (K562 [4]) | inhibition (K562/A02 [5]) | Activity (K562/A02 [6])
COc1cc2c(cc1OC)CN(C(=O)CCC(=O)OCCOc1no[n+]([O-])c1S(=O)(=O)c1ccccc1)CC2 | 1.15 µM | 12.7 µM | 10.7 | 1.34 |  | 
COc1cc2c(cc1OC)C(COc1ccccc1)N(C(=O)CCC(=O)OCCOc1no[n+]([O-])c1S(=O)(=O)c1ccccc1)CC2 (stereo not given) | 1.45 µM | 10.8 µM | 10.7 | 1.54 |  | 
COc1cc2c(cc1OC)C(Cc1cccc3ccccc13)N(C(=O)CCC(=O)OCCOc1no[n+]([O-])c1S(=O)(=O)c1ccccc1)CC2 (stereo not given) | 1.03 µM | 9.98 µM | 2.02 | 1.59 |  | 
COc1ccc(CCN(C)CCCC(C#N)(c2ccc(OC)c(OC)c2)C(C)C)cc1OC (stereo not given) |  |  | 17.4 | 0.96 |  | 
COc1cc2c(cc1OC)C(COc1ccccc1)N(C(=O)CCC(=O)OCC#CCOc1no[n+]([O-])c1S(=O)(=O)c1ccccc1)CC2 (stereo not given) | 0.892 µM | 6.36 µM | 1.73 | 1.73 |  | 
COc1cc2c(cc1OC)C(COc1ccccc1)N(C(=O)CCC(=O)OCCCCOc1no[n+]([O-])c1S(=O)(=O)c1ccccc1)CC2 (stereo not given) | 1.5 µM | 17.5 µM | 1.68 | 1.06 |  | 
COc1cc2c(cc1OC)C(Cc1cccc3ccccc13)N(C(=O)CCC(=O)OCC#CCOc1no[n+]([O-])c1S(=O)(=O)c1ccccc1)CC2 (stereo not given) | 0.875 µM | 7.5 µM | 32 | 1.86 | Active | Active
COc1cc2c(cc1OC)C(Cc1cccc3ccccc13)N(C(=O)CCC(=O)OCCCCOc1no[n+]([O-])c1S(=O)(=O)c1ccccc1)CC2 (stereo not given) | 1 µM | 12.2 µM | 17.4 | 1.47 | Active | Active
COc1cccc2c1C(=O)c1c(O)c3c(c(O)c1C2=O)C[C@@](O)(C(=O)CO)C[C@@H]3O[C@H]1C[C@H](N)[C@H](O)[C@H](C)O1 [DOXORUBICIN] |  | 17.8 µM |  |  |  | 
COc1cc2c(cc1OC)C(Cc1cccc3ccccc13)N(C(=O)CCC(=O)OCCCCCCOc1no[n+]([O-])c1S(=O)(=O)c1ccccc1)CC2 (stereo not given) | 1.6 µM | 12.3 µM | 5.05 | 1.35 |  | 
COc1cc2c(cc1OC)CN(C(=O)CCC(=O)OCC#CCOc1no[n+]([O-])c1S(=O)(=O)c1ccccc1)CC2 | 0.901 µM | 8.08 µM | 10.1 | 1.65 |  | 
CCCCCCCCN/C(=N/C#N)N1CCc2cc(OC)c(OC)cc2C1Cc1ccc(OC)c(OC)c1 (stereo not given) |  | > 500 µM |  |  |  | inactive
COc1cc2c(cc1OC)C(COc1ccccc1)N(C(=O)CCC(=O)OCCCCCCOc1no[n+]([O-])c1S(=O)(=O)c1ccccc1)CC2 (stereo not given) | 1.79 µM | 13.5 µM | 3.15 | 1.2 |  | 
COc1ccc(CC2c3cc(OC)c(OC)cc3CCN2C(=O)CCC(=O)OCCCCCCOc2no[n+]([O-])c2S(=O)(=O)c2ccccc2)cc1OC (stereo not given) | 1.65 µM | 12.5 µM | 1.96 | 1.35 |  | 
COc1ccc(CC2c3cc(OC)c(OC)cc3CCN2C(=O)CCC(=O)OCCOc2no[n+]([O-])c2S(=O)(=O)c2ccccc2)cc1OC (stereo not given) | 1.09 µM | 11.3 µM | 21.3 | 1.47 | Active | Active
COc1ccc(CC2c3cc(OC)c(OC)cc3CCN2C(=O)CCC(=O)OCCCCOc2no[n+]([O-])c2S(=O)(=O)c2ccccc2)cc1OC (stereo not given) | 1.93 µM | 13 µM | 1.88 | 1.1 |  | 
COc1cc2c(cc1OC)CN(C(=O)CCC(=O)OCCCCOc1no[n+]([O-])c1S(=O)(=O)c1ccccc1)CC2 | 1.56 µM | 11.8 µM | 1.85 | 1.5 |  | 
COc1ccc(CC2c3cc(OC)c(OC)cc3CCN2C(=O)CCC(=O)OCC#CCOc2no[n+]([O-])c2S(=O)(=O)c2ccccc2)cc1OC (stereo not given) | 0.905 µM | 8.05 µM | 5.65 | 1.65 |  | 
COc1cc2c(cc1OC)CN(C(=O)CCC(=O)OCCCCCCOc1no[n+]([O-])c1S(=O)(=O)c1ccccc1)CC2 | 1.73 µM | 14.6 µM | 3.2 | 1.09 |  | 
